Results: ChEMBL document CHEMBL1138813, “Synthesis and antiviral activity of 3-formyl- and 3-cyano-2,5,6-trichloroindole nucleoside derivatives” (J Med Chem, 2004)

Assays:
[1] = Cytotoxicity against KB cells was determined by crystal violet staining and spectrophotometric quantitation of dye eluted from stained cells; assay type: functional, cell-based; conditions: Homo sapiens
How it was run: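 KB cells seeded at 3000–5000 per well, incubated overnight at 37 °C, then compound added in quadruplicate at six to eight concentrations. After 48 h at 37 °C in CO₂ (two population doublings), cells were fixed in 95% ethanol and stained with 0.1% crystal violet. Dye eluted with acidified ethanol, read at 570 nm. IC50 from linear regression of % inhibition vs log10 concentration.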

[2] = test system: HFF; assay: Inhibitory concentration required against human cytomegalovirus (HCMV) expressed in HFF cells was determined by plaque reduction assay; assay type: functional, cell-based
How it was run: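 HFF cells in 24-well dishes infected with about 100 pfu/cm² of HCMV Towne strain. After adsorption, compound (10 mg/mL DMSO stock diluted in medium) added to duplicate wells at four to eight concentrations. Incubated 7–10 days at 37 °C, then fixed and crystal violet stained; plaques counted microscopically. % plaque reduction vs drug-free wells; IC50 by log-linear regression. GCV as positive control.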

[3] = test system: HFF; assay: Cytotoxicity produced in stationary HFF cells was determined by microscopic inspection of uninfected cells; assay type: functional, cell-based; conditions: Homo sapiens
How it was run: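 Stationary HFF cells in MEM with 10% fetal bovine serum, in plaque-assay plates. Visual cytotoxicity scored microscopically in duplicate wells on cells not affected by virus, at the time of HCMV plaque enumeration (after 7–10 days at 37 °C). IC50 from linear portion of regression of % inhibition against log10 drug concentration.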

[4] = Inhibitory concentration required against herpes simplex virus type-1 (HSV-1) expressed in BSC-1 cells was determined by ELISA assay; assay type: functional, cell-based, Cercopithecidae
How it was run: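 BSC-1 cells, 10 000 per well in MEM(E) plus 10% calf serum, incubated overnight at 37 °C. Drug added in quadruplicate with HSV-1 KOS strain at 100 pfu/well, then 3 days at 37 °C. […] Acyclovir as positive control.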

With `NC(=O)N/N=C/c1c(Cl)n(C2O[C@H](CO)[C@@H](O)[C@H]2O)c2cc(Cl)c(Cl)cc12` (some centres not stated) as the compound, how does the IC50 [1] read?
The IC50 was greater than 100 µM.

And the IC50 [2]?
The IC50 was 3 µM.

What about the IC50 [3] of the same compound?
Its IC50 is 100 µM.

And the IC50 [4]?
The IC50 was greater than 100 µM.

Which results are given for `COC(=O)N/N=C/c1c(Cl)n(C2O[C@H](CO)[C@@H](O)[C@H]2O)c2cc(Cl)c(Cl)cc12` (some centres not stated)?
IC50 [1]: 20 µM; IC50 [2]: 1.7 µM; IC50 [3]: 32 µM; IC50 [4]: 30 µM

With `N/C(S)=N/N=C/c1c(Cl)n(C2O[C@H](CO)[C@@H](O)[C@H]2O)c2cc(Cl)c(Cl)cc12` (some centres not stated) as the compound, how does the IC50 [1] read?
The IC50 was 65 µM.

And the IC50 [2]?
Its IC50 is 2.2 µM.

And the IC50 [3]?
The IC50 was 100 µM.

What about the IC50 [4] of the same compound?
Its IC50 is greater than 100 µM.

What does the source list for `OC[C@H]1O[C@@H](n2c(Br)nc3cc(Cl)c(Cl)cc32)C(O)[C@@H]1O` (single isomer, unassigned)?
IC50 [1]: > 100 µM; IC50 [4]: 130 µM

With `OC[C@H]1O[C@@H](n2c(Cl)nc3cc(Cl)c(Cl)cc32)C(O)[C@@H]1O` (single isomer, unassigned) as the compound, how does the IC50 [1] read?
Its IC50 is 210 µM.

And the IC50 [4]?
Its IC50 is 102 µM.

What does the source list for `OC[C@H]1OC(n2c(Cl)c(/C=N/O)c3cc(Cl)c(Cl)cc32)C(O)[C@@H]1O` (single isomer, unassigned)?
IC50 [1]: 25 µM; IC50 [2]: 3.9 µM; IC50 [3]: 20 µM; IC50 [4]: 5 µM

Which results are given for `CO/N=C/c1c(Cl)n(C2O[C@H](CO)[C@@H](O)C2O)c2cc(Cl)c(Cl)cc12` (single isomer, unassigned)?
IC50 [1]: 70 µM; IC50 [2]: 40 µM; IC50 [3]: 32 µM; IC50 [4]: 15 µM

Which results are given for `N#Cc1c(Cl)n(C2O[C@H](CO)[C@@H](O)C2O)c2cc(Cl)c(Cl)cc12` (single isomer, unassigned)?
IC50 [1]: 65 µM; IC50 [2]: 0.55 µM; IC50 [4]: 15 µM

With `O=Cc1c(Cl)n(C2O[C@H](CO)[C@@H](O)C2O)c2cc(Cl)c(Cl)cc12` (single isomer, unassigned) as the compound, how does the IC50 [1] read?
The IC50 was 45 µM.

What about the IC50 [2] of the same compound?
Its IC50 is 0.23 µM.

And the IC50 [4]?
Its IC50 is 40 µM.

Which IC50 [1] does the source give for `NC(=O)c1c(Cl)n(C2O[C@H](CO)[C@@H](O)C2O)c2cc(Cl)c(Cl)cc12` (single isomer, unassigned) here?
The IC50 was 45 µM.

And the IC50 [2]?
The IC50 was 2 µM.

What about the IC50 [3] of the same compound?
The IC50 was 45 µM.

And the IC50 [4]?
Its IC50 is 40 µM.

Which IC50 [1] does the source give for `N/C(=N\O)c1c(Br)n(C2O[C@H](CO)[C@@H](O)C2O)c2cc(Cl)c(Cl)cc12` (single isomer, unassigned) here?
The IC50 was 35 µM.

And the IC50 [2]?
The IC50 was 0.41 µM.

What about the IC50 [3] of the same compound?
Its IC50 is greater than 100 µM.

And the IC50 [4]?
Its IC50 is greater than 100 µM.

For `COC(=N)c1c(Cl)n(C2O[C@H](CO)[C@@H](O)C2O)c2cc(Cl)c(Cl)cc12` (single isomer, unassigned), which IC50 [1] is on record?
The IC50 was 50 µM.

And the IC50 [2]?
The IC50 was 0.36 µM.

And the IC50 [3]?
The IC50 was 100 µM.

And the IC50 [4]?
Its IC50 is 70 µM.

Which IC50 [1] does the source give for `N/C(=N\O)c1c(Cl)n(C2O[C@H](CO)[C@@H](O)C2O)c2cc(Cl)c(Cl)cc12` (single isomer, unassigned) here?
Its IC50 is greater than 100 µM.

And the IC50 [2]?
Its IC50 is 0.3 µM.

What about the IC50 [3] of the same compound?
The IC50 was 100 µM.

And the IC50 [4]?
Its IC50 is 70 µM.

With `CC(=O)N/N=C/c1c(Cl)n(C2O[C@H](CO)[C@@H](O)C2O)c2cc(Cl)c(Cl)cc12` (single isomer, unassigned) as the compound, how does the IC50 [1] read?
The IC50 was 9 µM.

What about the IC50 [2] of the same compound?
The IC50 was 1.7 µM.

And the IC50 [3]?
The IC50 was 32 µM.

And the IC50 [4]?
The IC50 was 30 µM.

For `CN(C)/N=C/c1c(Cl)n(C2O[C@H](CO)[C@@H](O)C2O)c2cc(Cl)c(Cl)cc12` (single isomer, unassigned), which IC50 [1] is on record?
The IC50 was 70 µM.

And the IC50 [2]?
The IC50 was 0.27 µM.

And the IC50 [3]?
The IC50 was 32 µM.

And the IC50 [4]?
Its IC50 is 15 µM.

With `Nc1nc2c(ncn2COC(CO)CO)c(=O)[nH]1` [GANCICLOVIR] as the compound, how does the IC50 [1] read?
The IC50 was greater than 100 µM.

What about the IC50 [3] of the same compound?
Its IC50 is greater than 100 µM.

What about the IC50 [4] of the same compound?
Its IC50 is 3.5 µM.
